Screening data (PubChem)
LMPTP block: LMPTP phosphatase inhibitors, primary screen, biochemical, fluorescence intensity, uHTS; recombinant LMPTP-A, OMFP fluorogenic substrate; inhibition, % at 20 µM; Low molecular weight phosphotyrosine protein phosphatase (Homo sapiens), P24666; hit rate 0.22% among 360,000;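 active means compounds that cut the enzyme signal by at least half of the control window in the single-dose screen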;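 further: plate controls were DMSO wells with enzyme plus substrate for no effect and substrate without enzyme for full effect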
Target sequence (P24666 whole entry, looked up): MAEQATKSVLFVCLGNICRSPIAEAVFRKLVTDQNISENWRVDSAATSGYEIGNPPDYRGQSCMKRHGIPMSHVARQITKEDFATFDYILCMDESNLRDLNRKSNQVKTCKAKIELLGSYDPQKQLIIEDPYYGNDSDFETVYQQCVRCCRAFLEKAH
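Assay system: LMPTP-A, protein tyrosine phosphatase of low molecular weight / Medium: pH 6.0 Bis-Tris buffer with DTT and Triton X-100 / Schedule: 50 min enzyme reaction at room temperature, protected from light / Measured by: endpoint fluorescence intensity from OMFP dephosphorylation / Read-out basis: % inhibition relative to no-enzyme and uninhibited control wells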
STEP inh: STEP phosphatase inhibitors, primary screen, biochemical, fluorescence intensity, uHTS | recombinant STEP, OMFP fluorogenic substrate | inhibition, % at 20 µM | hit rate 0.25% among 360,000;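 active means inhibition at 20 µM, scaled per plate between control wells, above about 37%, limit read from the data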;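 further: 0% = DMSO with enzyme and substrate and 100% = substrate only without enzyme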
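medium = Bis-Tris buffer pH 6.0, 2.5 mM DTT, 0.005% Tween 20 | test system = STEP (striatal-enriched tyrosine phosphatase) enzyme, cell-free | measure = normalized % inhibition | compound dosing = 20 µM, 1% DMSO | also added = 25 µM OMFP | schedule = reaction 20 min, ambient temperature | measured by = fluorescence read at 480 nm ex / 540 nm em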
CSN inh: inhibitors of CSN-mediated cullin deneddylation, primary screen, biochemical, fluorescence polarization, uHTS | COP9 signalosome complex subunit 5 (Homo sapiens), Q92905 | Purified CSN, SCF-Nedd8-OG deneddylation | inhibition, % at 12.5 µM | hit rate 0.38% among 360,000;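 active means pattern-corrected inhibition above about 35%, with an unprinted fluorescence ratio check between 0.5 and 1.5, limit read from the data, passing the limit was not always enough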;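 further: 0% = enzyme with substrate and 100% = substrate without enzyme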
Target sequence (Q92905 whole entry, looked up, one chain of several): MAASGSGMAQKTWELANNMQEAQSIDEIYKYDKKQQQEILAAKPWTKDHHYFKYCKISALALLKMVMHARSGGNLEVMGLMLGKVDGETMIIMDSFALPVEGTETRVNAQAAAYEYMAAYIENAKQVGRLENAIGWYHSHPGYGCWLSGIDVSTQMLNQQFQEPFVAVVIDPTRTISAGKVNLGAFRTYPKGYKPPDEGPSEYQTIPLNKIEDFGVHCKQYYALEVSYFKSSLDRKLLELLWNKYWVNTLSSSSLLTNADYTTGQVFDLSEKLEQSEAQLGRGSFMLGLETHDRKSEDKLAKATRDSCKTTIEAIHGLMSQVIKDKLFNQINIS
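Assay system: Purified human Csn5 enzyme expressed in HEK293T cells | Amount: Enzyme 0.24 nM | Measured by: Fluorescence polarization readout | Medium: Tris/NaCl/DTT buffer, pH 7.5 | Compound dosing: One concentration, 12.5 µM, 0.25% DMSO | Times: 90 min incubation of compound, enzyme and substrate at room temperature | Control set: no-enzyme wells high, enzyme-with-substrate wells low | Read-out: % inhibition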
SUMO1-SIM PPI: modulators of SUMO1 protein-protein interactions, primary screen, biochemical, uHTS; SUMO1 binding to a labelled peptide, TR-FRET, 1 h; inhibition, % at 20 µM; hit rate 0.33% among 360,000; Small ubiquitin-related modifier 1 (Homo sapiens), P63165; in the data active means inhibition above about 37%
Scp1 inh: Scp-1 phosphatase inhibitors, primary screen, biochemical, colorimetric, uHTS. Recombinant Scp1, phosphopeptide, malachite green phosphate absorbance. Carboxy-terminal domain RNA polymerase II polypeptide A small phosphatase 1 (Homo …. inhibition, % at 20 µM. hit rate 0.88% among 340,000. AID 493091, 2011;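 active means inhibition above about 50% at 20 µM, limit read from the data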;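 further: plate controls were DMSO wells with enzyme for no effect and wells lacking enzyme for full effect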
Target sequence (Q9GZU7 76-261 limits assumed): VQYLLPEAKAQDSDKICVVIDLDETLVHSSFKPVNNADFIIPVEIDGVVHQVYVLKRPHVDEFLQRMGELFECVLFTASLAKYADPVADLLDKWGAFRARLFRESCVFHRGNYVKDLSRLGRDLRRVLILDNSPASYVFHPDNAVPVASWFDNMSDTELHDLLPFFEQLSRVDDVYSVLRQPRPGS
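System: truncated SCP-1 phosphatase (76-261aa); medium: Tris acetate buffer pH 5.5 with MgCl2 and Tween-20; incubation: 45 min room-temperature reaction, 5 min colour, 30 min stabiliser; compound: single 20 µM dose, 1% DMSO; reagent: Phosphorylated 17-residue peptide substrate; read-out: % inhibition at 20 µM; technique: colorimetric free-phosphate detection, absorbance 630 nm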
DNMT1 inh: human DNMT1 methyltransferase inhibitors, primary screen, biochemical, molecular beacon, fluorescence, HinP1I cleavage, uHTS. inhibition (reported as % activation of signal), % at 10 µM. hit rate 0.83% among 360,000. DNA (cytosine-5)-methyltransferase 1 (Homo sapiens), P26358; in the data active means inhibition above about 50%
* marks the source's active call; other numbers are inactive results; . = not tested or not shown. Hits are enriched below; roughly 2% of the tested compounds scored in any of these assays.

SMILES | LMPTP block | STEP inh | CSN inh | SUMO1-SIM PPI | Scp1 inh | DNMT1 inh
CCN(C(=O)CN1C(=O)S/C(=C\C=C\c2ccccc2)C1=O)C1CCS(=O)(=O)C1 (stereo not drawn) | 1 | 0 | 2 | -43 | -2 | -4
Oc1ccc2ccccc2c1C=NC12CN3CCN(CN(C3)C1)C2 | -4 | 4 | 4 | 54* | 4 | -11
CC(C)c1cccc(C(C)C)c1NC(=O)COC(=O)[C@H](C)NC(N)=O | -1 | -2 | 2 | -3 | -7 | -1
Cc1cc(/C=C2\SC(=O)NC2=O)c(C)n1-c1ccc(N(C)C)cc1 | -1 | -1 | 0 | -4 | 4 | 1
Cc1cc(C)c(S(=O)(=O)c2ccccc2)c(OC(=O)c2c(Cl)cc(Cl)cc2Cl)n1 | 3 | 2 | 2 | 42* | -12 | -7
Clc1cc(Cl)c2nc(N3CCCC3)sc2c1 | 1 | 4 | 41* | 1 | -12 | -4
CN(C)C(=O)c1cccc(-c2cnc3c(NC=O)cc(-c4ccccc4N(C)C)cn23)c1 | -4 | -67 | -72 | -4 | . | 141*
Cc1cccc(CN2CCN(C3CN(Cc4cn(Cc5cccc(Cl)c5)nn4)S(=O)(=O)C3)CC2)c1 (stereo not drawn) | -1 | . | -5 | 1 | . | .
CCCCCCCCCCCC1=C(O)C(=O)C=C(O)C1=O | 71* | 12 | 3 | 11 | 34 | 31
Cc1ccccc1NC(=O)CCS(=O)(=O)c1ccc(Br)cc1 | 0 | 5 | -1 | 10 | 28 | 8
Cc1cccc(C)c1N1C(=O)[C@@H]2C(c3ccccc3Cl)=NO[C@@H]2C1=O | 1 | 1 | -3 | 5 | -6 | -1
O=C(Nc1cc([N+](=O)[O-])ccc1O)c1cccc([N+](=O)[O-])c1 | 1 | 4 | 0 | -15 | -2 | -2
O=C(NC1CCCC1)c1sc(=S)n2c1[nH]c(=O)c1ccccc12 | 0 | 19 | 0 | 10 | 58* | -2
N=C1/C(=C/c2ccc(-c3cccc(C(=O)O)c3)o2)C(=O)N=C2SC=C(c3ccccc3)N12 | 89* | 64* | 77* | 46* | 68* | 100*
CCNc1nc(NCC)n2c(SCC(=O)N(CC)C3CCCCC3)nnc2n1 | -1 | 0 | -1 | 3 | 0 | 15
COc1ccc(OC)c(NC(=O)COC(=O)CCCN=C2NS(=O)(=O)c3ccccc32)c1 | -1 | 3 | -7 | 1 | -7 | 2
Nc1c(N2CCCC2)cc(Cl)c2nonc12 | 8 | 4 | 24 | 37 | -6 | 78*
O=C1NC(=S)S/C1=C\c1coc2ccccc2c1=O | -1 | 0 | 8 | -2 | -1 | 36
CC(CCC(C)C(C)(C)C)[C@@H]1CC[C@H]2C3C[C@H](OS(O)(=S)=S)[C@H]4C[C@H](OS(O)(=S)=S)[C@@H](OS(O)(=S)=S)C[C@]4(C)[C@H]3CC[C@]12C (stereo partly drawn) (tested in a mixture with another compound) | 81* | 31 | 35* | 45* | 25 | -167
O=C(Nc1ccc(-c2cc3ccccc3oc2=O)c(Cl)c1)c1cccnc1 | 13 | 10 | 38* | -4 | 12 | -11
COc1ccc(CCn2c(=N)c(C(=O)NCc3ccco3)cc3c(=O)n4ccccc4nc32)cc1 | 60* | 7 | 1 | -7 | 15 | 35
O=C(COC(=O)/C=C/c1ccc(F)cc1)NC1CCS(=O)(=O)C1 (stereo not drawn) | -1 | -1 | 0 | -6 | 0 | 0
Cc1ccc(C(=O)O/N=C/c2ccc(N(C)C)cc2)cc1 | -2 | 8 | 2 | 4 | -3 | 6
COC(=O)c1cc2c(n1S(=O)(=O)c1ccc(C)cc1)C(=O)C(=O)c1[nH]cc(C(=O)OCc3ccccc3)c1-2 | 0 | 1 | 1 | -4 | -3 | 82*
COc1ccccc1Nc1nc(-c2sc(N)nc2C)cs1 | 2 | 0 | 5 | 12 | -2 | -22
SMILES | LMPTP block | STEP inh | CSN inh | SUMO1-SIM PPI | Scp1 inh | DNMT1 inh
COc1cc(OC)c(CN2CCc3c([nH]c4ccccc34)C2)cc1Br | 2 | -6 | 43* | -15 | -2 | -14
O=C(CN1c2cccc3cccc(c23)S1(=O)=O)NCCc1ccc(F)cc1 | 1 | 3 | 4 | -13 | 0 | -10
CN(C)CCNC(=O)c1cccc2nc3cccc(F)c3nc12 | 0 | 0 | 2 | -56 | -5 | 55*
CC(C)n1c(O)c(N=NC(=O)CNC(=O)Cc2ccc(Cl)cc2)c2ccccc21 | 1 | 3 | 4 | -35 | -11 | -3
O=C(c1[nH]c(C(F)(F)F)nc1-c1ccccc1)N1CCCN(Cc2ccc(F)cc2)CC1 | 3 | 4 | 76* | 23 | . | -29
O=C(COC(=O)c1ccccc1OC(F)F)Nc1ccc2[nH]c(=O)[nH]c2c1 | -1 | -3 | -3 | 40* | 26 | -10
Cc1ccc(S(=O)(=O)Nc2ccc3c(c2)C(=O)N([C@@H](C)CO)C[C@@H](C)[C@@H](CN(C)S(=O)(=O)c2ccccc2)OCCCC[C@H](C)O3)cc1 | 2 | 5 | 2 | 43* | . | -13
Cc1cccc(NC(=O)c2cc(-c3cc(C)ccc3O)n[nH]2)c1 | 0 | -3 | 3 | 0 | -22 | 5
CCOC(=O)c1c(NC(=O)COC(=O)CCOc2ccc(OCC)cc2)sc(C(=O)N(C)C)c1C | 2 | 2 | 121* | 5 | 6 | 1
CC1=NNC(=O)C1CCC(=O)N/N=C/c1ccc(Cl)cc1 (stereo not drawn) | 1 | 5 | -1 | -1 | -1 | 2
O=C(/C=C/c1ccccc1)NC(=S)Nc1ccccc1 | -1 | 2 | 4 | -1 | 3 | 2
CC(C)(C)OC(=O)N1CCC(NC(=O)c2nc[nH]c2C(=O)N2CCN(c3ccccc3)CC2)CC1 | 0 | -1 | 0 | 3 | -5 | 1
CC[n+]1c(/C=C/c2ccc(OC(C)=O)c(OC)c2)ccc2ccccc21 | 1 | -1 | -2 | -44 | 55* | -4
COc1cc(/C=C2\CCc3c2nc2ccccc2c3C(=O)O)cc(OC)c1OC | 8 | 42* | 52 | 48* | 71* | 97*
CCCCOc1ccc(C(=O)Nc2ccc(OCC(=O)N3CCOCC3)cc2)cc1 | 0 | -2 | -1 | -1 | -7 | -2
